Measured values reported in ChEMBL document CHEMBL2169837 (J Med Chem, 2012).
In brackets after ≈: the same amount, converted by molar mass. Activity calls are given as the source filed them. The rule behind the calls is not given here.

Legend:
[1] = molecular target: T1, Vasopressin V1b receptor (Homo sapiens) (UniProt P47901); assay: Displacement of [3H]-AVP from human vasopressin V1b receptor expressed in CHO cells at 10 uM after 30 mins; assay type: cell-based
T1 sequence (whole entry): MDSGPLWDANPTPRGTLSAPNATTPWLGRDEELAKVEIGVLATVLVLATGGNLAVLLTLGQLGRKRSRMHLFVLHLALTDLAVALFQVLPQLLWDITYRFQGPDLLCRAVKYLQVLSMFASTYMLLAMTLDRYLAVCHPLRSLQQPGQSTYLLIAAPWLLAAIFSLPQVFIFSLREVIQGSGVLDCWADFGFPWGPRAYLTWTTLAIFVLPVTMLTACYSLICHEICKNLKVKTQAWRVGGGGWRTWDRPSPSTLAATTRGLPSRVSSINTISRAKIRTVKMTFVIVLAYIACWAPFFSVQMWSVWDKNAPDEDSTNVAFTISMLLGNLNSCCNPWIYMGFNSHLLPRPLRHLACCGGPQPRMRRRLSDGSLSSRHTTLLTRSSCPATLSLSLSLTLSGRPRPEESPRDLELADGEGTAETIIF
Summary of the method: (§1)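 Human OTR, V1aR or V1bR membranes from CHO cells, [3H]-AVP displacement with compound at a single 10 μM concentration, 30 min at 30 °C in Tris-HCl pH 7.4/MgCl2/BSA buffer.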

Vasopressin V1b receptor = molecular target: T2, Vasopressin V1b receptor (Homo sapiens, UniProt P47901); assay: Displacement of [3H]-AVP from human vasopressin V1b receptor expressed in CHO cells after 30 mins; assay type: cell-based
T2 sequence (P47901 whole entry): T1 sequence (whole entry)

Vasopressin V2 receptor [2] = molecular target: T3, Vasopressin V2 receptor (Homo sapiens, UniProt P30518); assay: Displacement of [3H]-AVP from human vasopressin V2 receptor expressed in CHO cells after 30 mins; assay type: cell-based
Vasopressin V1a receptor [3] = molecular target: T4, Vasopressin V1a receptor (Homo sapiens, UniProt P37288); assay: Displacement of [3H]-AVP from human vasopressin V1a receptor expressed in CHO cells at 10 uM after 30 mins; assay type: cell-based; summary of the method: as §1
Target sequence in this assay (P37288 whole entry, looked up): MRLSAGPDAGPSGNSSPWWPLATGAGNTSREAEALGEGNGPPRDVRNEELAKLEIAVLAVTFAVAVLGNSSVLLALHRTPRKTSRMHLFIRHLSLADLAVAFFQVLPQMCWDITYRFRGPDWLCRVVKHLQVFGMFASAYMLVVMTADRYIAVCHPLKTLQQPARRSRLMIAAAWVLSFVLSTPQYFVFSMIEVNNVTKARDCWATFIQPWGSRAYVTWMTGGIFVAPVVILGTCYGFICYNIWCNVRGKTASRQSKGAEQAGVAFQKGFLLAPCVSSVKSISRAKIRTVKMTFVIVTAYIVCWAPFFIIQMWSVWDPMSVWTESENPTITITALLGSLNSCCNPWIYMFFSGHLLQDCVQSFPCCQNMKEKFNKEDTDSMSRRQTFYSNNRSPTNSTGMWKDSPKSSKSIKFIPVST

Oxytocin receptor [4] = molecular target: T5, Oxytocin receptor (Homo sapiens, UniProt P30559); assay: Displacement of [3H]-AVP from human oxytocin receptor expressed in CHO cells after 30 mins; assay type: cell-based
T5 sequence (P30559 whole entry): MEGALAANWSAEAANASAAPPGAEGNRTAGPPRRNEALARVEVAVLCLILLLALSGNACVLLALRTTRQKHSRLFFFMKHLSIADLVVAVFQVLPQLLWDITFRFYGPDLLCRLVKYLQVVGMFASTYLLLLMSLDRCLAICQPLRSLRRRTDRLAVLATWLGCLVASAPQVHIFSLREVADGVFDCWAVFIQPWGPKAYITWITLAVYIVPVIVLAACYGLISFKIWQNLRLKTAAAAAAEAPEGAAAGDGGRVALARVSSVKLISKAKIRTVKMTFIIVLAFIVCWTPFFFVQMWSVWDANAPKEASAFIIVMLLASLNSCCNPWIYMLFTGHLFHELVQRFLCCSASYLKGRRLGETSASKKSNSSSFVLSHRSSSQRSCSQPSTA

Vasopressin V2 receptor [5] = molecular target: T3, Vasopressin V2 receptor; assay: Antagonist activity at human vasopressin V2 receptor expressed in CHO cells assessed as inhibition of AVP-induced cAMP accumulation after 30 mins by TR-FRET based HTRF assay; assay type: functional, cell-based
Summary of the method: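 CHO cells stably expressing human V2R, 5 × 10^3 per well on polyornithine, used 24 h after seeding. Incubated 30 min at 37 °C with compound (10−12 to 10−5 M) plus phosphodiesterase inhibitor RO 201724 0.1 mM. Antagonist mode run with 1 nM AVP. Cells lysed and cAMP read by HTRF (TR-FRET). Kact/Kinact from three independent experiments in triplicate, mean ± SEM.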

Vasopressin V1a receptor [6] = molecular target: T4, Vasopressin V1a receptor; assay: Displacement of [3H]-AVP from human vasopressin V1a receptor expressed in CHO cells after 30 mins; assay type: cell-based
Target sequence in this assay (P37288 whole entry): as the sequence (P37288 whole entry, looked up) above

Vasopressin V2 receptor [7] = molecular target: T3, Vasopressin V2 receptor; assay: Agonist activity at human vasopressin V2 receptor expressed in CHO cells assessed as cAMP accumulation after 30 mins by TR-FRET based HTRF assay; assay type: functional, cell-based
Summary of the method: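 CHO cells stably expressing human V2R, 5 × 10^3 per well on polyornithine, used 24 h after seeding. Cells lysed and cAMP read by HTRF (TR-FRET). Kact/Kinact from three independent experiments in triplicate, mean ± SEM.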

Vasopressin V2 receptor [8] = molecular target: T3, Vasopressin V2 receptor; assay: Binding affinity to SNAP-tagged vasopressin V2 receptor expressed in HEK293 cells after 1 hr by TR-FRET assay; assay type: cell-based
Summary of the method: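 HEK 293T cells electroporated with SNAP-tag–V2R and grown 48 h. Receptor labeled 1 h at 37 °C with SNAP-Lumi4-Tb (100 nM) or SNAP-RED (300 nM), then washed. Rising fluorescent-ligand concentrations added and incubated overnight at 4 °C. TR-FRET read with excitation 340 nm, emission 620/665 nm. Nonspecific binding taken with 10 μM unlabeled ligand. Kd from saturation, three experiments in triplicate.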

[9] = molecular target: T6, Oxytocin receptor (Homo sapiens) (UniProt P30559); assay: Displacement of [3H]-AVP from human oxytocin receptor expressed in CHO cells at 10 uM after 30 mins; assay type: cell-based; summary of the method: as §1
T6 sequence (whole entry): T5 sequence (P30559 whole entry)

[10] = Solubility of the compound in HEPES buffer at pH 7.4 after 24 hrs; assay type: physicochemical
Summary of the method: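 Solubility measured in pH 7.4 HEPES buffer after 24 h incubation at 22 °C.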

Vasopressin V1a receptor [11] = molecular target: T4, Vasopressin V1a receptor; assay: Binding affinity to vasopressin V1a receptor
Summary of the method: (§2)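 Membranes (5 μg protein) from CHO cells stably expressing human V2R, V1aR, V1bR or OTR. Incubated 30 min at 30 °C in 50 mM Tris-HCl pH 7.4, 5 mM MgCl2, 1 mg/mL BSA with [3H]-AVP (1−2 nM) and competitor from 100 pM to 100 μM. Nonspecific binding with 10 μM AVP. GF/C filtration; Ki by nonlinear least-squares regression. Triplicate, at least three membrane batches.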
Target sequence in this assay (P37288 whole entry): as the sequence (P37288 whole entry, looked up) above

Oxytocin receptor [12] = molecular target: T5, Oxytocin receptor; assay: Binding affinity to oxytocin receptor; summary of the method: as §2
Homo sapiens = organism: Homo sapiens; assay: Selectivity ratio of Ki for human oxytocin receptor to Ki for human vasopressin V2 receptor

T3 sequence (P30518 whole entry): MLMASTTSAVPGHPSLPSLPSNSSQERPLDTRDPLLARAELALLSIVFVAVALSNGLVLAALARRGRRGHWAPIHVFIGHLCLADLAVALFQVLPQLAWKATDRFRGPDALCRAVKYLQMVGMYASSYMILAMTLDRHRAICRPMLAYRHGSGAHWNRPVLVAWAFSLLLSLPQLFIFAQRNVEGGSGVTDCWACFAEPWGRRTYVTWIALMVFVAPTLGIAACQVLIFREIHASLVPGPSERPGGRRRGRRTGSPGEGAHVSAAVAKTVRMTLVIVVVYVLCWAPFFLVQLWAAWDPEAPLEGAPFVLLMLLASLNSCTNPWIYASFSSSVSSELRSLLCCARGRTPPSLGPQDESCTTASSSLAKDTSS

| SMILES | inhibition [1] [%] | Ki (Vasopressin V1b receptor) [µM] | Ki (Vasopressin V2 receptor [2]) [nM] | inhibition (Vasopressin V1a receptor [3]) [%] | Ki (Oxytocin receptor [4]) [nM] | Kb (Vasopressin V2 receptor [5]) [nM] | inhibition (Vasopressin V2 receptor [5]) | Ki (Vasopressin V1a receptor [6]) [µM] | Activity (Vasopressin V2 receptor [7]) | Kd (Vasopressin V2 receptor [8]) [nM] | inhibition [9] [%] | solubility at 24 h [10] [µM] | Ki (Vasopressin V1a receptor [11]) [nM] | Ki (Oxytocin receptor [12]) [nM] | Ratio Ki (Homo sapiens) |
| --- | --- | --- | --- | --- | --- | --- | --- | --- | --- | --- | --- | --- | --- | --- | --- |
| CCN(CC)c1ccc2c(-c3ccc(S(=O)(=O)[O-])cc3S(=O)(=O)NCCOCCOCCOCCn3cc(CNC(=O)CCC(=O)NC4CCCN(C(=O)c5ccc(NC(=O)c6ccccc6C)cc5)c5ccccc54)nn3)c3ccc(=[N+](CC)CC)cc-3oc2c1 (centres undefined) | < 50 | > 10 | 188 | < 50 | 307 | 164 | Dose-dependent effect | > 10 | inactive | – | – | – | – | – | – |
| CCN1/C(=C/C=C/C=C/C2=[N+](CC)c3ccc(S(=O)(=O)[O-])cc3C2(C)C)C(C)(CCCC(=O)NCCOCCOCCOCCOCCOCCOCCn2cc(CNC(=O)CCC(=O)NC3CCCN(C(=O)c4ccc(NC(=O)c5ccccc5-c5ccccc5)cc4)c4ccccc43)nn2)c2cc(S(=O)(=O)O)ccc21 (centres undefined) | – | – | 14.2 | – | – | 0.54 | Dose-dependent effect | – | inactive | 2.53 | – | – | – | – | – |
| CCN(CC)c1ccc2c(-c3ccc(S(=O)(=O)[O-])cc3S(=O)(=O)NCCOCCOCCOCCn3cc(CNC(=O)CCC(=O)NC4CCCN(C(=O)c5ccc(NC(=O)c6ccccc6-c6ccccc6)cc5)c5ccccc54)nn3)c3ccc(=[N+](CC)CC)cc-3oc2c1 (centres undefined) | < 50 | > 10 | 14.1 | < 50 | > 10000 | 2.12 | Dose-dependent effect | > 10 | inactive | – | < 50 | – | – | – | – |
| CCN1/C(=C/C=C/C=C/C2=[N+](CC)c3ccc(S(=O)(=O)[O-])cc3C2(C)C)C(C)(CCCC(=O)NCCOCCOCCOCCn2cc(CNC(=O)CCC(=O)NC3CCCN(C(=O)c4ccc(NC(=O)c5ccccc5-c5ccccc5)cc4)c4ccccc43)nn2)c2cc(S(=O)(=O)O)ccc21 (centres undefined) | < 50 | > 10 | 9.02 | – | 808 | 0.1 | Dose-dependent effect | 1.75 | inactive | 2.33 | – | – | – | – | – |
| CCN(CC)c1ccc2c(-c3ccc(S(=O)(=O)NCCCCC(=O)NC4CCCN(C(=O)c5ccc(NC(=O)c6ccccc6-c6ccccc6)cc5)c5ccccc54)cc3S(=O)(=O)[O-])c3ccc(=[N+](CC)CC)cc-3oc2c1 (centres undefined) | – | – | 7.6 | – | – | 0.66 | Dose-dependent effect | – | inactive | – | – | 3.1 (≈ 3.41 µg/mL) | – | – | – |
| CCN(CC)c1ccc2c(-c3ccc(S(=O)(=O)NCCOCCOCCOCCn4cc(CNC(=O)CCC(=O)NC5CCCN(C(=O)c6ccc(NC(=O)c7ccccc7-c7ccccc7)cc6)c6ccccc65)nn4)cc3S(=O)(=O)[O-])c3ccc(=[N+](CC)CC)cc-3oc2c1 (centres undefined) | < 50 | > 10 | 4 | < 50 | > 10000 | 1.96 | Dose-dependent effect | > 10 | inactive | – | < 50 | 2.1 (≈ 2.85 µg/mL) | – | – | – |
| CCN(CC)c1ccc2c(-c3ccc(S(=O)(=O)N4CCN(CCC(=O)NC5CCCN(C(=O)c6ccc(NC(=O)c7ccccc7-c7ccccc7)cc6)c6ccccc65)CC4)cc3S(=O)(=O)[O-])c3ccc(=[N+](CC)CC)cc-3oc2c1 (centres undefined) | – | – | 12.7 | – | – | 2.03 | Dose-dependent effect | – | inactive | – | – | 3.7 (≈ 4.23 µg/mL) | – | – | – |
| CCN(CC)c1ccc2c(-c3ccc(S(=O)(=O)NCCOCCOCCOCCC(=O)NC4CCCN(C(=O)c5ccc(NC(=O)c6ccccc6-c6ccccc6)cc5)c5ccccc54)cc3S(=O)(=O)[O-])c3ccc(=[N+](CC)CC)cc-3oc2c1 (centres undefined) | – | – | 16.8 | – | – | 8.91 | Dose-dependent effect | – | inactive | – | – | 6.2 (≈ 7.47 µg/mL) | – | – | – |
| CCN(CC)c1ccc2c(-c3ccc(S(=O)(=O)NCCOCCOCCOCCn4cc(CNC(=O)CCC(=O)NC5CCCN(C(=O)c6ccc(NC(=O)c7ccccc7C)cc6)c6ccccc65)nn4)cc3S(=O)(=O)[O-])c3ccc(=[N+](CC)CC)cc-3oc2c1 (centres undefined) | < 50 | > 10 | 54.3 | < 50 | 495 | 16.7 | Dose-dependent effect | > 10 | inactive | – | – | 3.4 (≈ 4.4 µg/mL) | – | – | – |
| Cc1ccccc1C(=O)Nc1ccc(C(=O)N2CCCC(N(C)C)c3ccccc32)cc1 (centres undefined) [MOZAVAPTAN] | – | – | – | – | – | – | Dose-dependent effect | – | inactive | – | – | – | 195 | 660 | – |
| CCN(CC)c1ccc2c(-c3ccc(S(=O)(=O)NC4CCCN(C(=O)c5ccc(NC(=O)c6ccccc6-c6ccccc6)cc5)c5ccccc54)cc3S(=O)(=O)[O-])c3ccc(=[N+](CC)CC)cc-3oc2c1 (centres undefined) | – | – | 25.3 | – | – | 3.8 | Dose-dependent effect | – | inactive | – | – | 2.1 (≈ 2.1 µg/mL) | – | – | – |
| O=C(CCC(=O)NC1CCCN(C(=O)c2ccc(NC(=O)c3ccccc3-c3ccccc3)cc2)c2ccccc21)NCc1cn(CCOCCOCCOCCNC(=S)Nc2ccc(-c3c4ccc(=O)cc-4oc4cc(O)ccc34)c(C(=O)O)c2)nn1 (centres undefined) | < 50 | > 10 | 26.1 | < 50 | 665 | 0.78 | Dose-dependent effect | > 10 | inactive | 11.1 | – | – | – | – | 25 |
